ChEMBL document CHEMBL1157410, “7-aryl 1,5-dihydro-benzo[e][1,4]oxazepin-2-ones and analogs as non-steroidal progesterone receptor antagonists” (Bioorg Med Chem, 2008)
The source made the active and inactive calls. The calls are words filed in the database; no cut-off is given here.

What was measured:
[1] = target: T1, Estrogen receptor (Homo sapiens) (UniProt P03372); experiment: Antagonist activity at cloned estrogen receptor-ligand binding domain expressed in african green monkey COS7 cells by GAL4 luciferase reporter assay upto 10 uM; assay type: cell-based; conditions: COS-7
T1 sequence (whole entry): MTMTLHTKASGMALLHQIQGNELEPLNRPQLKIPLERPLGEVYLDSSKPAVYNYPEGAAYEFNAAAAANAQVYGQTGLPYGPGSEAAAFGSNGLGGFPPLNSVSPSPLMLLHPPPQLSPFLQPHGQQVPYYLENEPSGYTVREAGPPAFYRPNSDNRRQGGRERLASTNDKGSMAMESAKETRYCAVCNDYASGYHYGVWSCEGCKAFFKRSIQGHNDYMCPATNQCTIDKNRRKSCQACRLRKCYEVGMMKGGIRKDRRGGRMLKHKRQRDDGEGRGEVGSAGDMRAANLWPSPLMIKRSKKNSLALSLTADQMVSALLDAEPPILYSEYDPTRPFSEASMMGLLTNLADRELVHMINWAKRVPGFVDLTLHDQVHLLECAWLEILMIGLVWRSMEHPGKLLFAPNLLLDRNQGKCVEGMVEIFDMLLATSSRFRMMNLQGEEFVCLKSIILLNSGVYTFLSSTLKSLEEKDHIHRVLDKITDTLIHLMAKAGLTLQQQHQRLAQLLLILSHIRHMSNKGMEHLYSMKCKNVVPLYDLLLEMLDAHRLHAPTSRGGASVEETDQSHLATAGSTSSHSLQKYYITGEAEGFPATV
Procedure, shortened: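 COS-7 cells in phenol red-free DMEM with 10% charcoal/dextran-treated FBS were transfected for 16 h with a GAL4-DBD/receptor-LBD fusion plasmid and a GAL4_UAS (5 copies, E1b TATA) luciferase reporter, 50 ng/well each. Cells were then given compound for 20 h, and luciferase activity was read from cell lysates by luminometer.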

[2] = test system: Rattus norvegicus; experiment: Activity in ovariectomized rat assessed as inhibition of progesterone-induced decidualization at 3 mg/kg, po; assay type: functional; set-up: scale not given: the % may be the effect or the level left
[3] = target: T2, Mineralocorticoid receptor (Homo sapiens) (UniProt P08235); experiment: (§1) Antagonist activity at cloned mineralocorticoid receptor-ligand binding domain expressed in african green monkey COS7 cells by GAL4 luciferase reporter assay; assay type: cell-based; conditions: COS-7; concentration not given here
T2 sequence (whole entry): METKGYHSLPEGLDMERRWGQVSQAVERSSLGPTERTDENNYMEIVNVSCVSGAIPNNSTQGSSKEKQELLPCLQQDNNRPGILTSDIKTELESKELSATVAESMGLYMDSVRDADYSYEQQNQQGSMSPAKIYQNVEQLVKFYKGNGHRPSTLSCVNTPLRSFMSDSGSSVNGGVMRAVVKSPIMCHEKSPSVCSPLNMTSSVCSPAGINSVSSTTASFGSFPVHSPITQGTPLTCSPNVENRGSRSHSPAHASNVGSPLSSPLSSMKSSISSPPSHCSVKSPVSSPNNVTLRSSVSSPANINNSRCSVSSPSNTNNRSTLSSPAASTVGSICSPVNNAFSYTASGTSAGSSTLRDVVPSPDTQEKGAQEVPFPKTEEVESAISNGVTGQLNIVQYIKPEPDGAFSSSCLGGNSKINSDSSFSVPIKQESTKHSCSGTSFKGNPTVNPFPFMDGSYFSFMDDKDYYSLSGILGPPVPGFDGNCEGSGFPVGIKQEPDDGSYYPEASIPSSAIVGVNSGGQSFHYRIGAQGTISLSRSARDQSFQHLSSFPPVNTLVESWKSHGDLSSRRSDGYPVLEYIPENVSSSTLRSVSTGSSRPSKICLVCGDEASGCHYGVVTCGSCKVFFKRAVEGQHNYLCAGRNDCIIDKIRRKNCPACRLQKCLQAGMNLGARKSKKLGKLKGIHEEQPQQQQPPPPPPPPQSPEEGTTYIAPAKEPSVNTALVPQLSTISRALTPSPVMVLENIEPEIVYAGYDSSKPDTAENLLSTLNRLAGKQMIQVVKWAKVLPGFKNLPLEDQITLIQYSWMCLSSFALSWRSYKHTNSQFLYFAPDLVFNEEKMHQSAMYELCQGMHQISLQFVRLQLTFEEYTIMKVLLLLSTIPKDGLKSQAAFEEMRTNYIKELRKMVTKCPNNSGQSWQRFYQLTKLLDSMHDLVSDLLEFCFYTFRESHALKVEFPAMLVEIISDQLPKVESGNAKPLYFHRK
Procedure, shortened: (§2)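 GAL4 DNA-binding domain fused to receptor ligand-binding domain, one-hybrid format. LBD fusion and GAL4_UAS (5 copies, E1b minimal TATA) luciferase reporter plasmids, 50 ng/well each, transfected 16 h into COS-7 cells. Cells grown in phenol red-free DMEM with 10% charcoal/dextran-treated FBS. Compound exposure 20 h, then luciferase read on lysates. Mean of at least duplicate determinations.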

[4] = target: T3, Mineralocorticoid receptor (Homo sapiens, UniProt P08235); experiment: as §1; assay type: cell-based, COS-7; procedure, shortened: as §2
T3 sequence (P08235 whole entry): T2 sequence (whole entry)

[5] = Selectivity for progesterone receptor over androgen receptor
[6] = Selectivity for progesterone receptor over glucocorticoid receptor
[7] = Selectivity for progesterone receptor over estrogen receptor
[8] = Selectivity for progesterone receptor over mineralocorticoid receptor

Activity [1] | inhibition [3] [%] | IC50 [4] [µM] | Selectivity ratio [5] | Selectivity ratio [6] | Selectivity ratio [7] | Selectivity ratio [8] | Compound | Activity [2] [%]
inactive | 60 | > 3 | > 100 | > 100 | > 100 | > 100 | N#Cc1cc(F)cc(-c2ccc3c(c2)C(c2ccco2)(c2ccco2)OCC(=O)N3)c1 | 
inactive | 32 | > 3 | > 100 | > 100 | > 100 | > 100 | CC1(C)OCC(=O)Nc2ccc(-c3cc(F)cc(C#N)c3)cc21 | 50

Compound | Activity [1] | inhibition [3] [%] | IC50 [4] [µM] | Selectivity ratio [5] | Selectivity ratio [6] | Selectivity ratio [7] | Selectivity ratio [8] | Activity [2] [%]
CCC1(c2ccco2)OCC(=O)Nc2ccc(-c3cc(F)cc(C#N)c3)cc21 (centres undefined) | inactive | 82 | > 3 |  |  |  |  | 50
